From EPA's CvTdb concentration-time database

Experiments:
[1] = system: Rat; experiment: concentration in liver after dosing; details: 12 h; dosed: Fluorotelomer alcohol 8+2; 24 mg/kg; oral; Male; Harlan Sprague Dawley
[2] = system: Rat; experiment: concentration in plasma after dosing; details: dosed: Fluorotelomer alcohol 8+2, 40 mg/kg, iv, Male, F344
[3] = system: Rat; experiment: concentration in brain after dosing; details: 6 h; dosed: Fluorotelomer alcohol 8+2; 80 mg/kg; oral; Female; Harlan Sprague Dawley
[4] = system: Rat; experiment: concentration in kidney after dosing; details: 12 h; dosed: Fluorotelomer alcohol 8+2; 80 mg/kg; oral; Female; Harlan Sprague Dawley
[5] = system: Rat; experiment: concentration in plasma after dosing; details: 12 h; dosed: Primidone; 30 mg/kg; oral; Female; F344
[6] = system: Rat; experiment: concentration in plasma after dosing; details: 12 h; dosed: Primidone; 80 mg/kg; oral; Female; Harlan Sprague-Dawley
[7] = system: Rat; experiment: concentration in plasma after dosing; details: 6 h; dosed: Primidone; 80 mg/kg; oral; Male; F344
[8] = system: Rat; experiment: concentration in plasma after dosing; details: 0.5 h; dosed: Primidone; 30 mg/kg; oral; Male; F344
[9] = system: Rat; experiment: concentration in kidney after dosing; details: 3360 h; dosed: Perfluorodecanoic acid; 10 mg/kg; oral; Male; Harlan Sprague Dawley
[10] = system: Rat; experiment: concentration in brain after dosing; details: 864 h; dosed: Perfluorodecanoic acid; 10 mg/kg; oral; Male; Harlan Sprague Dawley
[11] = system: Rat; experiment: concentration in liver after dosing; details: 864 h; dosed: Perfluorodecanoic acid; 10 mg/kg; oral; Male; Harlan Sprague Dawley
[12] = system: Rat; experiment: concentration in plasma after dosing; details: dosed: Perfluorodecanoic acid, 2 mg/kg, iv, Male, F344
[13] = system: Rat; experiment: concentration in liver after dosing; details: 1 h; dosed: Perfluorodecanoic acid; 10 mg/kg; oral; Male; Harlan Sprague Dawley
[14] = system: Rat; experiment: concentration in plasma after dosing; details: dosed: Perfluorodecanoic acid, 2 mg/kg, oral, Male, Harlan Sprague Dawley
[15] = system: Rat; experiment: concentration in liver after dosing; details: 1848 h; dosed: Perfluorodecanoic acid; 10 mg/kg; oral; Female; Harlan Sprague Dawley
[16] = system: Rat; experiment: concentration in kidney after dosing; details: 1 h; dosed: Perfluorodecanoic acid; 10 mg/kg; oral; Female; Harlan Sprague Dawley
[17] = system: Rat; experiment: concentration in liver after dosing; details: 2 h; dosed: Bis 2-Chloroethoxy Methane; 20 mg/kg; iv; Female; F344
[18] = system: Rat; experiment: concentration in liver after dosing; details: 1 h; dosed: Bis 2-Chloroethoxy Methane; 20 mg/kg; iv; Female; F344
[19] = system: Rat; experiment: concentration in thymus after dosing; details: 3 h; dosed: Bis 2-Chloroethoxy Methane; 20 mg/kg; iv; Female; F344
[20] = system: Rat; experiment: concentration in thymus after dosing; details: 40 min; dosed: Bis 2-Chloroethoxy Methane; 20 mg/kg; iv; Male; F344
[21] = system: Rat; experiment: concentration in thymus after dosing; details: 2 h; dosed: Bis 2-Chloroethoxy Methane; 20 mg/kg; iv; Female; F344
[22] = system: Rat; experiment: concentration in plasma after dosing; details: 40 min; dosed: Bis 2-Chloroethoxy Methane; 20 mg/kg; iv; Male; F344
[23] = system: Rat; experiment: concentration in plasma after dosing; details: 10 min; dosed: dichloroacetic acid; 10 mg/kg; iv; Male; F344
[24] = system: Rat; experiment: concentration in plasma after dosing; details: dosed: dichloroacetic acid, 100 mg/kg, oral, Male, F344
[25] = system: human; experiment: concentration in plasma after dosing; negative times count back from the end of exposure; details: dosed: trichloroethylene, 100 ppm, inhalation, duration: 4 hr, person, during exposure
Summary of the method: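 A PubMed search, classifier screening and manual review identified published in vivo toxicokinetic studies, which together with two structured collections supplied concentration-versus-time and amount-versus-time points. Points were mostly digitised from plot screenshots with WebPlotDigitizer, otherwise copied from tables. Dose, route, subject details and medium were hand-curated from each paper, and sampling and analytical methods are those of the sources, often unreported.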

[26] = system: Rat; experiment: concentration in plasma after dosing; details: 1 h; dosed: Wyeth-14643; 1.0 mg/kg; oral; Male; Sprague-Dawley
[27] = system: Rat; experiment: concentration in heart after dosing; details: 20 min; dosed: Thiodiglycolic Acid; 20 mg/kg; iv; Female; Harlan Sprague Dawley
[28] = system: Rat; experiment: concentration in liver after dosing; details: 8 h; dosed: Thiodiglycolic Acid; 20 mg/kg; iv; Female; Harlan Sprague Dawley
[29] = system: Rat; experiment: concentration in plasma after dosing; details: 20 min; dosed: Thiodiglycolic Acid; 20 mg/kg; iv; Female; F344
[30] = system: Rat; experiment: concentration in thymus after dosing; details: 4 h; dosed: Thiodiglycolic Acid; 20 mg/kg; iv; Male; Harlan Sprague Dawley
[31] = system: Rat; experiment: concentration in liver after dosing; details: 40 min; dosed: Thiodiglycolic Acid; 20 mg/kg; iv; Male; Harlan Sprague Dawley
[32] = system: Rat; experiment: concentration in heart after dosing; details: 5.333 h; dosed: Thiodiglycolic Acid; 20 mg/kg; iv; Female; Harlan Sprague Dawley
[33] = system: Rat; experiment: concentration in plasma after dosing; details: 10 min; dosed: Thiodiglycolic Acid; 20 mg/kg; iv; Male; F344
[34] = system: Rat; experiment: concentration in liver after dosing; details: 3 h; dosed: Thiodiglycolic Acid; 20 mg/kg; iv; Female; Harlan Sprague Dawley
[35] = system: Rat; experiment: concentration in liver after dosing; details: 1 h; dosed: Thiodiglycolic Acid; 20 mg/kg; iv; Female; Harlan Sprague Dawley
[36] = system: Rat; experiment: concentration in liver after dosing; details: 10 h; dosed: Thiodiglycolic Acid; 20 mg/kg; iv; Female; Harlan Sprague Dawley
[37] = system: Rat; experiment: concentration in plasma after dosing; details: 0.5 h; dosed: Di-n-butyl phthalate; 100 mg/kg; oral; Male; Sprague-Dawley

OCCC(F)(F)C(F)(F)C(F)(F)C(F)(F)C(F)(F)C(F)(F)C(F)(F)C(F)(F)F [Fluorotelomer alcohol 8+2]
concentration in liver [1]: 968 ng/g
concentration in plasma ([2]; 5 min): 22400 ng/mL
concentration in plasma ([2]; 3 h): 516 ng/mL
concentration in brain [3]: 1310 ng/g
concentration in kidney [4]: 351 ng/g

CCC1(c2ccccc2)C(=O)NC(=O)NC1=O [Phenobarbital]
concentration in plasma [5]: 930 ng/mL
concentration in plasma [6]: 5830 ng/mL
concentration in plasma [7]: 5320 ng/mL
concentration in plasma [8]: 330 ng/mL

O=C(O)C(F)(F)C(F)(F)C(F)(F)C(F)(F)C(F)(F)C(F)(F)C(F)(F)C(F)(F)C(F)(F)F [Perfluorodecanoic acid]
concentration in kidney [9]: 866 ng/g
concentration in brain [10]: 867 ng/g
concentration in liver [11]: 54300 ng/g
concentration in plasma ([12]; 6 h): 5600 ng/mL
concentration in plasma ([12]; 864 h): 2690 ng/mL
concentration in liver [13]: 58100 ng/g
concentration in plasma ([14]; 2 h): 4900 ng/mL
concentration in plasma ([14]; 528 h): 2050 ng/mL
concentration in plasma ([14]; 3360 h): 516 ng/mL
concentration in liver [15]: 26000 ng/g
concentration in kidney [16]: 22800 ng/g

ClCCOCOCCCl [Bis 2-Chloroethoxy Methane]
concentration in liver [17]: 70.7 ng/g
concentration in liver [18]: 343 ng/g
concentration in thymus [19]: 448 ng/g
concentration in thymus [20]: 4530 ng/g
concentration in thymus [21]: 376 ng/g
concentration in plasma [22]: 1930 ng/mL

O=C(O)C(Cl)Cl [dichloroacetic acid]
concentration in plasma [23]: 8110 ng/mL
concentration in plasma ([24]; 20 min): 20400 ng/mL
concentration in plasma ([24]; 8 h): 29200 ng/mL
concentration in plasma ([25]; -1 h): 5 ng/mL
concentration in plasma ([25]; -2 h): 4 ng/mL
concentration in plasma ([25]; -3 h): 5 ng/mL

Cc1cccc(Nc2cc(Cl)nc(SCC(=O)O)n2)c1C
concentration in plasma [26]: 828 ng/mL

O=C(O)CSCC(=O)O [Thiodiglycolic Acid]
concentration in heart [27]: 6060 ng/g
concentration in liver [28]: 940 ng/g
concentration in plasma [29]: 9230 ng/mL
concentration in thymus [30]: 904 ng/g
concentration in liver [31]: 183000 ng/g
concentration in heart [32]: 642 ng/g
concentration in plasma [33]: 34600 ng/mL
concentration in liver [34]: 11500 ng/g
concentration in liver [35]: 60100 ng/g
concentration in liver [36]: 1650 ng/g

CCCCOC(=O)c1ccccc1C(=O)O [Mono-n-butyl phthalate]
concentration in plasma [37]: 55900 ng/mL
